Source: article PMC7114206 (Antiviral Research, 2008)
≈ marks a conversion by molar mass, not a printed value. Where “and” joins values, the source holds several entries; their conditions need not be identical. Identical values can stand only once. Like-named read-outs stand apart in the source and are kept apart here. Values belong to the molecule of their own block, whether it stands above or below them.

Columns and labels:
[1] = test system: porcine epidemic diarrhea virus; test: Antiviral activity against PEDV, CPE reduction by SRB method in Vero cells; assay type: cell-based, porcine epidemic diarrhea virus (PEDV CV 777)
Vero cells = test: Cytotoxicity SRB assay in Vero cells; assay type: cell-based, african green monkey
In short: (§1)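 Vero cells seeded at 2 × 10^4/well and grown 1 day, then given medium with serially diluted test compound for 48 h. After PBS wash, cells fixed with cold 70% acetone (30 min, −20 °C), dried and stained 30 min with 0.4% SRB in 1% acetic acid. Dye solubilised in 10 mM Tris and read at A540 (ref 620 nm). CC50 read graphically from % of control curves.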

PEDV = test: Time-of-addition effect on PEDV replication in Vero cells; assay type: cell-based, porcine epidemic diarrhea virus
In short: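 Vero cells seeded at 2 × 10^4/well and grown 1 day, then PBS-washed. […] After 2 days, SRB CPE-reduction read-out expressed as inhibition rate; mean ± S.D. of three independent experiments.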

[2] = test system: membrane (M) gene of PEDV; test: RT-PCR analysis of PEDV replication; assay type: cell-based, porcine epidemic diarrhea virus; details: 10 μg/mL; RNA extracted 24 and 48 h after infection
TGEV = test: Antiviral activity against TGEV in ST cells; assay type: cell-based, transmissible gastroenteritis virus
PRCV = test: Antiviral activity against PRCV in ST cells; assay type: cell-based, porcine respiratory coronavirus
In short: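 PRCV (ATCC VR-2384) grown on ST pig testis cells kept in MEM with 10% FBS and 0.01% antibiotic-antimycotic. Read-out is SRB-based reduction of virus-induced CPE. IC50 is the concentration giving 50% inhibition of CPE, in μg/mL. TI = CC50/IC50. Values are means of three independent experiments run in triplicate ± S.D.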

ST cells = test: Cytotoxicity SRB assay in ST cells; assay type: cell-based, pig; details: for Cytotoxicity: highest concentrations tested
In short: (§2)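 ST pig testis cells kept in MEM with 10% FBS and 0.01% antibiotic-antimycotic. SRB staining gives cell growth. CC50 is the concentration reducing cell growth by 50%, in μg/mL. Values are means of three independent experiments run in triplicate ± S.D.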

[3] = Cytotoxicity SRB assay in Vero cells; assay type: cell-based, african green monkey; details: african green monkey, CC50, concentration required to reduce cell growth by 50%, 48 h
In short: as §1

[4] = Cytotoxicity SRB assay in ST cells; assay type: cell-based, pig; details: pig
In short: as §2

[5] = interferon-α in units, listed as interferon-α

Molecule: Interferon-α
- TI, therapeutic index = CC50/IC50 [1]: >192.3
- IC50, concentration required to inhibit virus-induced CPE by 50% ([1]; interferon-α in units): 0.52 ± 0.5 unit
- IC50, concentration required to inhibit virus-induced CPE by 50% [1, 5]: 0.52 unit
- TI, therapeutic index = CC50/IC50 ([1]; listed as interferon-α): > 192.3
- CC50, concentration required to reduce cell growth by 50% (Vero cells; interferon-α in units): >100 unit
- CC50, concentration required to reduce cell growth by 50% (Vero cells; [5]): > 100 unit

Molecule: Tannic acid
- TI, therapeutic index = CC50/IC50 [1]: 9.2

- IC50 (TGEV; TGEV in ST cells): 63.31 ± 1.07 µg/mL (≈ 141 µM)
- IC50 (PRCV; PRCV in ST cells): 59.76 ± 5.70 µg/mL (≈ 133 µM)
Molecule: C[C@@H]1O[C@@H](Oc2cc(O)c3c(=O)c(O)c(-c4ccc(O)c(O)c4)oc3c2)[C@H](O)[C@H](O)[C@H]1O [Q7R, quercetin 7-rhamnoside]
- TI, therapeutic index = CC50/IC50 [1]: 7142 and > 7142.86
- IC50, concentration required to inhibit virus-induced CPE by 50% ([1]; SRB, 2 days): 0.014 ± 0.005 µg/mL (≈ 0.0312 µM)
- TI, therapeutic index = CC50/IC50 ([1]; listed as Quercetin 7-rhanmoside): >7142.86
- CC50, concentration required to reduce cell growth by 50% (Vero cells; 48 h): >100 µg/mL
- Inhibition rate (time of addition) (PEDV; 10 μg/mL added at 0, 1, 2 and 4 h after virus inoculation, SRB after 2 days): higher than 85%
- Intensity of the RT-PCR product band of PEDV [2]: decreased the intensity of the product band of PEDV at 24 and 48 h after infection
- TI, therapeutic index = CC50/IC50 (TGEV; TGEV in ST cells): >1.58
- TI, therapeutic index = CC50/IC50 (PRCV; PRCV in ST cells): >1.67
- CC50 (ST cells): >100 µg/mL
- Cytotoxicity (ST cells): did not exhibit any cytotoxicity at the highest concentrations tested

Molecule: O.Oc1cc(O)c2c(c1)O[C@H](c1ccc(O)c(O)c1)[C@@H](O)C2 [Catechin]
- TI, therapeutic index = CC50/IC50 [1]: >9.0
- IC50, concentration required to inhibit virus-induced CPE by 50% ([1]; SRB, 2 days): 11.1 ± 7.1 µg/mL
- IC50, concentration required to inhibit virus-induced CPE by 50% ([1]; SRB, 2 days, listed as catechin): less than 12 μg/mL
- CC50, concentration required to reduce cell growth by 50% (Vero cells; 48 h): >100 µg/mL

Molecule: O=c1c(O)c(-c2ccc(O)c(O)c2)oc2cc(O)cc(O)c12 [Quercetin]
- TI, therapeutic index = CC50/IC50 [1]: 214.8
- CC50 at 48 h [3]: 365 µg/mL (≈ 1210 µM)

Molecule: O=c1cc(-c2ccc(O)c(O)c2)oc2cc(O)cc(O)c12 [Luteolin]
- IC50, concentration required to inhibit virus-induced CPE by 50% ([1]; SRB, 2 days): 0.2 ± 0.2 µg/mL (≈ 0.699 µM)
- IC50, concentration required to inhibit virus-induced CPE by 50% ([1]; SRB, 2 days, listed as luteolin): less than 12 μg/mL
- CC50 at 48 h [3]: 6.7 µg/mL (≈ 23.4 µM)

- IC50 (TGEV; Alphacoronavirus 1): 55.1 ± 0.8 µg/mL (≈ 226 µM)
- IC50 (PRCV; Alphacoronavirus 1): 61.6 ± 1.91 µg/mL (≈ 252 µM)
Molecule: NC(=O)c1ncn([C@@H]2O[C@H](CO)[C@@H](O)[C@H]2O)n1 [Ribavirin]
- TI, therapeutic index = CC50/IC50 [1]: 103.2
- CC50 at 48 h [3]: 423 µg/mL (≈ 1730 µM)
- inhibition at 10 µg/mL (PEDV; Porcine epidemic diarrhea virus, Vero, read-out: Inhibition rate (time of addition)): < 50%
- Intensity of the RT-PCR product band of PEDV [2]: did not decrease the intensity of the product band of PEDV at 48 h after infection
- TI, therapeutic index = CC50/IC50 (PRCV; PRCV in ST cells): >1.62
- CC50 at 48 h [4]: > 100 µg/mL
- Cytotoxicity (ST cells): did not exhibit any cytotoxicity at the highest concentrations tested

Molecule: O=c1cc(-c2ccc(O)cc2)oc2cc(O)cc(O)c12 [Apigenin]
- IC50, concentration required to inhibit virus-induced CPE by 50% ([1]; SRB, 2 days): 0.1 ± 0.1 µg/mL (≈ 0.37 µM)
- IC50, concentration required to inhibit virus-induced CPE by 50% ([1]; SRB, 2 days, listed as apigenin): less than 12 μg/mL
- CC50 at 48 h [3]: > 50 µg/mL

Molecule: O=c1ccc2ccccc2o1 [Coumarin]
- TI, therapeutic index = CC50/IC50 [1]: 4.8
